Reference: ChEMBL document CHEMBL4190249, “Antiproliferative and apoptotic activities of sequence-specific histone acetyltransferase inhibitors” (Eur J Med Chem, 2017)
Activity calls are given as the source filed them. The calls are words filed in the database; no cut-off is given here.

Legend:
A549 [1] = assay: Upregulation of ABCA12 gene expression in human A549 cells at 2 uM after 48 hrs by microarray analysis relative to control; assay type: functional
In short: (§1)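 A549 cells plated at 2×10^5 cells/well, treated 48 h at 2 μM, with DMSO vehicle as control. Whole-genome transcriptional profiling followed the manufacturer's protocol. Total RNA integrity was checked by Bioanalyzer before arraying.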

A549 [2] = assay: Upregulation of CDKN1A gene expression in human A549 cells at 2 uM after 48 hrs by microarray analysis relative to control; assay type: functional; in short: as §1
A549 [3] = assay: Upregulation of WDR63 gene expression in human A549 cells at 2 uM after 48 hrs by microarray analysis relative to control; assay type: functional; in short: as §1
[4] = molecular target: Cellular tumor antigen p53 (Homo sapiens) (UniProt P04637); assay: Activation of p53 in human A549 cells assessed as downregulation of CHAC1 gene expression at 2 uM after 48 hrs by microarray analysis relative to control; assay type: cell-based; in short: as §1
Cellular tumor antigen p53 (Homo sapiens), sequence (P04637 whole entry, looked up): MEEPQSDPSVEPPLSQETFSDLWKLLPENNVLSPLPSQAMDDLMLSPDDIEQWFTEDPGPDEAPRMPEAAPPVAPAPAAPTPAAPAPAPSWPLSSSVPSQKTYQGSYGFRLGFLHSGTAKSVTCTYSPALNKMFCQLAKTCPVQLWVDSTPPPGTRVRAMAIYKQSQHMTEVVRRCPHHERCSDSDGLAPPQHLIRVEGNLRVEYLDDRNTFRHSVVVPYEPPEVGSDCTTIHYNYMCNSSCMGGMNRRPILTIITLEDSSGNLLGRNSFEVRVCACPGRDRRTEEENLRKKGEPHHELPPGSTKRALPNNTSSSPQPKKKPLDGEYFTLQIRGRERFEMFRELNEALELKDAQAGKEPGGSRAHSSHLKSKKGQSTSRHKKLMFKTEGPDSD

A549 [5] = assay: Upregulation of MIR3685 gene expression in human A549 cells at 2 uM after 48 hrs by microarray analysis relative to control; assay type: functional; in short: as §1
A549 [6] = assay: Induction of apoptosis in human A549 cells at 2 uM after 48 hrs by Annexin V-FITC/ethidium homodimer-3/Hoechst 33342 staining based fluorescence microscopic method; assay type: functional, cell-based
In short: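 A549 cells seeded in chamber slides at 2×10^4 cells/well and exposed to 2 μM for 48 h; vehicle control 0.1% DMSO. Cells were washed in binding buffer and stained with FITC-annexin V (apoptotic), ethidium homodimer III (necrotic) and Hoechst 33342 (all nuclei), then imaged by confocal fluorescence microscopy.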

A549 [7] = assay: Antiproliferative activity against human A549 cells after 96 hrs by WST8 assay; assay type: functional, cell-based
In short: (§2)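 Cells seeded at 5×10^3 per well and grown 24 h at 37°C, 5% CO2. A549 medium was DMEM with 10% FBS and 2 mM L-glutamine. SW620 medium had 10% FBS and 1% penicillin/streptomycin. Medium was then replaced with conjugate at 0.1, 1, 5 or 10 μM for 96 h. WST-8 reagent was added and absorbance read at 450 nm. Results are mean ± SD.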

[8] = molecular target: Cellular tumor antigen p53 (Homo sapiens) (UniProt P04637); assay: Activation of p53 in human A549 cells assessed as upregulation of DDB2 gene expression at 2 uM after 48 hrs by microarray analysis relative to control; assay type: cell-based; in short: as §1
[9] = molecular target: Cellular tumor antigen p53 (Homo sapiens) (UniProt P04637); assay: Activation of p53 in human A549 cells assessed as upregulation of EDA2R gene expression at 2 uM after 48 hrs by microarray analysis relative to control; assay type: cell-based; in short: as §1
[10] = molecular target: Cellular tumor antigen p53 (Homo sapiens) (UniProt P04637); assay: Activation of p53 in human A549 cells assessed as upregulation of CD70 gene expression at 2 uM after 48 hrs by microarray analysis relative to control; assay type: cell-based; in short: as §1
[11] = molecular target: Cellular tumor antigen p53 (Homo sapiens) (UniProt P04637); assay: Activation of p53 in human A549 cells assessed as upregulation of CYFIP2 gene expression at 2 uM after 48 hrs by microarray analysis relative to control; assay type: cell-based; in short: as §1
[12] = molecular target: Cellular tumor antigen p53 (Homo sapiens) (UniProt P04637); assay: Activation of p53 in human A549 cells assessed as upregulation of MDM2 gene expression at 2 uM after 48 hrs by microarray analysis relative to control; assay type: cell-based; in short: as §1
SW-620 = assay: Antiproliferative activity against human SW620 cells harboring p53 mutant assessed as cell viability at 10 uM after 96 hrs by WST8 assay relative to control; assay type: functional; details: SW-620, 96 h, read-out: Activity; in short: as §2
A549 [13] = assay: Downregulation of GUSBP3 gene expression in human A549 cells at 2 uM after 48 hrs by microarray analysis relative to control; assay type: functional; in short: as §1
A549 [14] = assay: Upregulation of ANKRD1 gene expression in human A549 cells at 2 uM after 48 hrs by microarray analysis relative to control; assay type: functional; in short: as §1
[15] = molecular target: Histone acetyltransferase p300 (Homo sapiens, UniProt Q09472); assay: Inhibition of p300 (unknown origin) using H3 peptide and acetyl-coA as substrate by fluorometric assay
Histone acetyltransferase p300, sequence (Q09472 whole entry, the tested form may be a part): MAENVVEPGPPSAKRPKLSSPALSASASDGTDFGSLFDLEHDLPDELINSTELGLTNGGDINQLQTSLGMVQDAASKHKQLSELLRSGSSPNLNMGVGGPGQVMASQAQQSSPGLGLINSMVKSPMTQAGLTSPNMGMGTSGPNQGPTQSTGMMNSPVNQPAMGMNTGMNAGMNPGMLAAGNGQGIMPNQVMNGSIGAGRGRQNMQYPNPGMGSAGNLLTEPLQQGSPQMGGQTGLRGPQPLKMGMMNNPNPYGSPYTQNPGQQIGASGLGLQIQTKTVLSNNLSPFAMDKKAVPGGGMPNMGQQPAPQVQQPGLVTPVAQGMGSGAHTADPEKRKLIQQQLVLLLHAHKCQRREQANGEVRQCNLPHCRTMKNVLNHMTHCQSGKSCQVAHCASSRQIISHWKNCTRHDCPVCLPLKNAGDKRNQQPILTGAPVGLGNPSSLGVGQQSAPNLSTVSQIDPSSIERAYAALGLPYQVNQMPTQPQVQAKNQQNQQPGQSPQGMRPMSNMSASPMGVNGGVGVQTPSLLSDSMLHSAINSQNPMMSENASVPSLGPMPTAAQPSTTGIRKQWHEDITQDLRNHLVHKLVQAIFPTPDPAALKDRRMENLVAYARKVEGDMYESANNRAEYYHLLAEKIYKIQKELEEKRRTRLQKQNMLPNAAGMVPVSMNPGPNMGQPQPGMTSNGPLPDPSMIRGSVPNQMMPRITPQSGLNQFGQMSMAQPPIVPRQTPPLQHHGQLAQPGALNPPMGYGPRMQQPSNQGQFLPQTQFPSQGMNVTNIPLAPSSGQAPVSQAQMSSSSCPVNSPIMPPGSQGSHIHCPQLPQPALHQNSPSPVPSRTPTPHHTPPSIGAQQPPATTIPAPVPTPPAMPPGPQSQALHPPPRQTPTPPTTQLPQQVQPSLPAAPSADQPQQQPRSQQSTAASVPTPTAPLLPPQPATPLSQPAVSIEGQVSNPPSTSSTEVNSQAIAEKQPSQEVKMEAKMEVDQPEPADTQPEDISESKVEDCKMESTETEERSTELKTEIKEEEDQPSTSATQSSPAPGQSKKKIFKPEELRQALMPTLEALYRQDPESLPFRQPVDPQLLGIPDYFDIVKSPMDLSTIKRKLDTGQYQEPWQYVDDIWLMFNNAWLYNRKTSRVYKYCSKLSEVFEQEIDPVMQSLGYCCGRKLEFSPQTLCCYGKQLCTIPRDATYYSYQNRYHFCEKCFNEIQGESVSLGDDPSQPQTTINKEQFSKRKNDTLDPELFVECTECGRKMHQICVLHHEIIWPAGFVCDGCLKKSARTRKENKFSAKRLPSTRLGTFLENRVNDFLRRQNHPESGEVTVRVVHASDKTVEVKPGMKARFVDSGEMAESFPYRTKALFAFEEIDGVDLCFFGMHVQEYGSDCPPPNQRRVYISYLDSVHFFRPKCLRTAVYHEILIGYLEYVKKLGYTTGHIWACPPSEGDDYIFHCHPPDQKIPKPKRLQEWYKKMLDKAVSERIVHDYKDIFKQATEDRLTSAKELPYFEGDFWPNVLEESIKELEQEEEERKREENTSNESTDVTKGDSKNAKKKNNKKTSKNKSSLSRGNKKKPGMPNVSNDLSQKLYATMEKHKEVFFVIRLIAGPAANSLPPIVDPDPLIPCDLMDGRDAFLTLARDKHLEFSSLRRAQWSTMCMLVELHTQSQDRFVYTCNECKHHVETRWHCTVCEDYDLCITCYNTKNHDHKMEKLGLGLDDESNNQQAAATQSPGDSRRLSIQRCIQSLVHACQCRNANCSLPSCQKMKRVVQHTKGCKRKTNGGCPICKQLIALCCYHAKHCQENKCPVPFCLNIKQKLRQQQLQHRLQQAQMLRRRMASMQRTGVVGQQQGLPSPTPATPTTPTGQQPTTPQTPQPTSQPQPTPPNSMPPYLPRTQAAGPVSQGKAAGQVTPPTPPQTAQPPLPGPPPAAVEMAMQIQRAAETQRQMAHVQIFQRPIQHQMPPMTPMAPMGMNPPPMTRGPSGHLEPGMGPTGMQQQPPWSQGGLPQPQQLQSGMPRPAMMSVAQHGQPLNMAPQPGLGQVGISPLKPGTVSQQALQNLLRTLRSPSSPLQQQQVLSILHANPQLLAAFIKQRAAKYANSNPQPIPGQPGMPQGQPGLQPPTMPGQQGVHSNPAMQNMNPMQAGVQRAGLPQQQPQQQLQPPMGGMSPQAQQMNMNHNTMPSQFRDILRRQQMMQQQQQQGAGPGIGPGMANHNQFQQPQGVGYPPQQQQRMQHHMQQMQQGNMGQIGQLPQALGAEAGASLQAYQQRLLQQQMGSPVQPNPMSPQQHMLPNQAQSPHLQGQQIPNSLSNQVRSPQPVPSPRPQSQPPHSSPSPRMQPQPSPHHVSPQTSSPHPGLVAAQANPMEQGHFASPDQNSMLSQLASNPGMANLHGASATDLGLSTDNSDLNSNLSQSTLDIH
In short: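 Fluorometric HAT kit assay with recombinant p300 core domain as enzyme and acetyl-CoA plus H3 histone peptide as substrates. Effectors were tested at 1 and 5 μM. HeLa nuclear extract served as positive control, and 0.5% DMSO was set as 100% activity.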

[16] = molecular target: Cellular tumor antigen p53 (Homo sapiens) (UniProt P04637); assay: Activation of p53 in human A549 cells assessed as upregulation of FDXR gene expression at 2 uM after 48 hrs by microarray analysis relative to control; assay type: cell-based; in short: as §1
A549 [17] = assay: Upregulation of SULF2 gene expression in human A549 cells at 2 uM after 48 hrs by microarray analysis relative to control; assay type: functional; in short: as §1
[18] = molecular target: Cellular tumor antigen p53 (Homo sapiens) (UniProt P04637); assay: Activation of p53 in human A549 cells assessed as upregulation of TP53INP1 gene expression at 2 uM after 48 hrs by microarray analysis relative to control; assay type: cell-based; in short: as §1
A549 [19] = assay: Upregulation of SCARNA7 gene expression in human A549 cells at 2 uM after 48 hrs by microarray analysis relative to control; assay type: functional; in short: as §1
A549 [20] = assay: Downregulation of ULBP1 gene expression in human A549 cells at 2 uM after 48 hrs by microarray analysis relative to control; assay type: functional; in short: as §1
MV4-11 = assay: Antiproliferative activity against human MV4-11 cells harboring wild type p53 after 96 hrs by WST8 assay; assay type: functional, cell-based; details: MV4-11, 96 h
[21] = molecular target: Cellular tumor antigen p53 (Homo sapiens) (UniProt P04637); assay: Activation of p53 in human A549 cells assessed as upregulation of SESN1 gene expression at 2 uM after 48 hrs by microarray analysis relative to control; assay type: cell-based; in short: as §1
dsDNA [22] = assay: Binding affinity to 5'-ACTTATTCCATATAGA-3'/3'-TGAATAAGGTATATCT-5' dsDNA (unknown origin) assessed as change in melting temperature at 2.5 uM by spectrophotometric method; assay type: nucleic-acid assay
[23] = molecular target: Cellular tumor antigen p53 (Homo sapiens) (UniProt P04637); assay: Activation of p53 in human A549 cells assessed as upregulation of BTG2 gene expression at 2 uM after 48 hrs by microarray analysis relative to control; assay type: cell-based; in short: as §1
dsDNA [24] = assay: Binding affinity to 5'-ACTTATCCACTATAGA-3'/3'-TGAATAGGTGATATCT-5' dsDNA (unknown origin) assessed as change in melting temperature at 2.5 uM by spectrophotometric method; assay type: nucleic-acid assay
A549 [25] = assay: Upregulation of MIR3189 gene expression in human A549 cells at 2 uM after 48 hrs by microarray analysis relative to control; assay type: functional; in short: as §1
MDA-MB-231 = assay: Antiproliferative activity against human MDA-MB-231 cells harboring p53 mutant assessed as cell viability at 10 uM after 96 hrs by WST8 assay relative to control; assay type: functional; details: MDA-MB-231, 96 h, read-out: Activity
A549 [26] = assay: Downregulation of SNORA9 gene expression in human A549 cells at 2 uM after 48 hrs by microarray analysis relative to control; assay type: functional; in short: as §1
[27] = molecular target: Cellular tumor antigen p53 (Homo sapiens) (UniProt P04637); assay: Activation of p53 in human A549 cells assessed as upregulation of FAS gene expression at 2 uM after 48 hrs by microarray analysis relative to control; assay type: cell-based; in short: as §1
A549 [28] = assay: Upregulation of MIR4713 gene expression in human A549 cells at 2 uM after 48 hrs by microarray analysis relative to control; assay type: functional; in short: as §1
A549 [29] = assay: Upregulation of UIMC1 gene expression in human A549 cells at 2 uM after 48 hrs by microarray analysis relative to control; assay type: functional; in short: as §1
[30] = molecular target: Cellular tumor antigen p53 (Homo sapiens) (UniProt P04637); assay: Activation of p53 in human A549 cells assessed as downregulation of STC2 gene expression at 2 uM after 48 hrs by microarray analysis relative to control; assay type: cell-based; in short: as §1
A549 [31] = assay: Downregulation of ALDH1L2 gene expression in human A549 cells at 2 uM after 48 hrs by microarray analysis relative to control; assay type: functional; in short: as §1
A549 [32] = assay: Downregulation of TAS2R30 gene expression in human A549 cells at 2 uM after 48 hrs by microarray analysis relative to control; assay type: functional; in short: as §1
A549 [33] = assay: Upregulation of GDF15 gene expression in human A549 cells at 2 uM after 48 hrs by microarray analysis relative to control; assay type: functional; in short: as §1
[34] = molecular target: Cellular tumor antigen p53 (Homo sapiens) (UniProt P04637); assay: Activation of p53 in human A549 cells assessed as downregulation of CARS gene expression at 2 uM after 48 hrs by microarray analysis relative to control; assay type: cell-based; in short: as §1
[35] = molecular target: Cellular tumor antigen p53 (Homo sapiens) (UniProt P04637); assay: Activation of p53 in human A549 cells assessed as upregulation of SPATA18 gene expression at 2 uM after 48 hrs by microarray analysis relative to control; assay type: cell-based; in short: as §1
A549 [36] = assay: Upregulation of GAS6-AS1 gene expression in human A549 cells at 2 uM after 48 hrs by microarray analysis relative to control; assay type: functional; in short: as §1
A549 [37] = assay: Upregulation of NEFL gene expression in human A549 cells at 2 uM after 48 hrs by microarray analysis relative to control; assay type: functional; in short: as §1
A549 [38] = assay: Downregulation of ASNS gene expression in human A549 cells at 2 uM after 48 hrs by microarray analysis relative to control; assay type: functional; in short: as §1
A549 [39] = assay: Upregulation of POLH gene expression in human A549 cells at 2 uM after 48 hrs by microarray analysis relative to control; assay type: functional; in short: as §1

- fold change (FC) [4]: 3.64
- IC50 (A549 [7]; A549, 96 h): 1800 nM
- fold change (FC) [8]: 1.8
- fold change (FC) [9]: 2.53
- fold change (FC) [10]: 1.83
- fold change (FC) [11]: 1.88
- fold change (FC) [12]: 1.97
- IC50 [15]: 3900 to 4200 nM
- fold change (FC) [16]: 2
- fold change (FC) [18]: 1.85
- IC50 (MV4-11): 2600 nM
- fold change (FC) [21]: 1.91
- ΔTm (dsDNA [22]): 18.1 °C
- fold change (FC) [23]: 2.35
- ΔTm (dsDNA [24]): 11.5 °C
- fold change (FC) [27]: 1.83
- fold change (FC) [30]: 2.34
- fold change (FC) [34]: 1.9
- fold change (FC) [35]: 2.98
Compound: CC1=NN(c2ccc(C(=O)NCCOCCOCC(=O)NCCC(=O)Nc3cc(C(=O)Nc4cn(C)c(C(=O)Nc5cn(C)c(C(=O)Nc6cc(C(=O)NCCCC(=O)Nc7cc(C(=O)Nc8cc(C(=O)Nc9cc(C(=O)Nc%10cc(C(=O)NCCCN(C)C)n(C)c%10)n(C)c9)n(C)c8)n(C)c7)n(C)c6)n5)n4)n(C)c3)cc2)C(=O)/C1=C/c1ccc(-c2cc(C)c(C)cc2[N+](=O)[O-])o1
- fold change (FC) (A549 [1]): 2.42
- fold change (FC) (A549 [2]): 2.28
- fold change (FC) (A549 [3]): 2.03
- fold change (FC) (A549 [5]): 1.89
- Activity (A549 [6]): Active
- Activity (A549 [7]): Dose-dependent effect
- viability at 10 µM (SW-620): 78.4%
- fold change (FC) (A549 [13]): 2.63
- fold change (FC) (A549 [14]): 1.81
- fold change (FC) (A549 [17]): 2.13
- fold change (FC) (A549 [19]): 1.89
- fold change (FC) (A549 [20]): 2.34
- fold change (FC) (A549 [25]): 2.32
- viability at 10 µM (MDA-MB-231): 69.3%
- fold change (FC) (A549 [26]): 1.81
- fold change (FC) (A549 [28]): 1.94
- fold change (FC) (A549 [29]): 1.94
- fold change (FC) (A549 [31]): 1.86
- fold change (FC) (A549 [32]): 2.01
- fold change (FC) (A549 [33]): 1.81
- fold change (FC) (A549 [36]): 1.81
- fold change (FC) (A549 [37]): 1.8
- fold change (FC) (A549 [38]): 2.01
- fold change (FC) (A549 [39]): 1.88
